From PubChem
This is a sample that favours compounds with a hit; in the whole collection about 2.3% have one here.
Scp1 inh: Scp-1 phosphatase inhibitors, primary screen, biochemical, colorimetric, uHTS; Carboxy-terminal domain RNA polymerase II polypeptide A small phosphatase 1 (Homo …; Recombinant Scp1, phosphopeptide, malachite green phosphate absorbance; inhibition, % at 20 µM; 0.88% of 340,000 active; AID 493091, 2011;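 active means inhibition above about 50% at 20 µM, limit read from the data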;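 further: plate controls were DMSO wells with enzyme for no effect and wells lacking enzyme for full effect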
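System: SCP-1 catalytic domain; Reagent: Phospho 17-mer peptide substrate; Doses: one concentration, 20 µM, with 1.0% DMSO; Incubation: 45 min room-temperature reaction, 5 min colour, 30 min stabiliser; Signal: Phosphate-binding colour reagent, absorbance read at 630 nm.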
SUMO1-SIM PPI: modulators of SUMO1 protein-protein interactions, primary screen, biochemical, uHTS; Small ubiquitin-related modifier 1 (Homo sapiens), P63165; SUMO1 binding to a labelled peptide, TR-FRET, 1 h; inhibition, % at 20 µM; 0.33% of 360,000 active; AID 602429, 2012; in the data active means inhibition above about 37%
LMPTP inh: LMPTP phosphatase inhibitors, primary screen, biochemical, fluorescence intensity, uHTS | Low molecular weight phosphotyrosine protein phosphatase (Homo sapiens), P24666 | recombinant LMPTP-A, OMFP fluorogenic substrate | inhibition, % at 20 µM | 0.22% of 360,000 active | AID 651560, 2012;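 active means compounds that cut the enzyme signal by at least half of the control window in the single-dose screen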;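 further: plate controls were DMSO wells with enzyme plus substrate for no effect and substrate without enzyme for full effect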
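Assay system: LMPTP-A phosphatase enzyme | Input: 0.625 nM enzyme | Also added: Fluorogenic phosphatase substrate OMFP at 400 µM final | Compound dosing: One test concentration per compound, 20 µM, with 3% DMSO overall | Schedule: 50 min enzyme reaction at room temperature, protected from light | Signal: Fluorescence intensity | Benchmarks: no-enzyme and uninhibited controls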
NadD block: inhibitors of S. aureus NadD, primary screen, biochemical, colorimetric, uHTS. Nicotinate-nucleotide adenylyltransferase NadD (Staphylococcus aureus N315). purified NadD enzyme, colorimetric absorbance read-out. inhibition, % at 20 µM. 0.78% of 360,000 active; in the data active means inhibition above about 26%
DNMT1 block: human DNMT1 methyltransferase inhibitors, primary screen, biochemical, molecular beacon, fluorescence, HinP1I cleavage, uHTS; DNA (cytosine-5)-methyltransferase 1 (Homo sapiens), P26358; inhibition (reported as % activation of signal), % at 10 µM; 0.83% of 360,000 active; AID 588458, 2011; in the data active means inhibition above about 50%
Target sequence (P26358 504-1616 limits assumed): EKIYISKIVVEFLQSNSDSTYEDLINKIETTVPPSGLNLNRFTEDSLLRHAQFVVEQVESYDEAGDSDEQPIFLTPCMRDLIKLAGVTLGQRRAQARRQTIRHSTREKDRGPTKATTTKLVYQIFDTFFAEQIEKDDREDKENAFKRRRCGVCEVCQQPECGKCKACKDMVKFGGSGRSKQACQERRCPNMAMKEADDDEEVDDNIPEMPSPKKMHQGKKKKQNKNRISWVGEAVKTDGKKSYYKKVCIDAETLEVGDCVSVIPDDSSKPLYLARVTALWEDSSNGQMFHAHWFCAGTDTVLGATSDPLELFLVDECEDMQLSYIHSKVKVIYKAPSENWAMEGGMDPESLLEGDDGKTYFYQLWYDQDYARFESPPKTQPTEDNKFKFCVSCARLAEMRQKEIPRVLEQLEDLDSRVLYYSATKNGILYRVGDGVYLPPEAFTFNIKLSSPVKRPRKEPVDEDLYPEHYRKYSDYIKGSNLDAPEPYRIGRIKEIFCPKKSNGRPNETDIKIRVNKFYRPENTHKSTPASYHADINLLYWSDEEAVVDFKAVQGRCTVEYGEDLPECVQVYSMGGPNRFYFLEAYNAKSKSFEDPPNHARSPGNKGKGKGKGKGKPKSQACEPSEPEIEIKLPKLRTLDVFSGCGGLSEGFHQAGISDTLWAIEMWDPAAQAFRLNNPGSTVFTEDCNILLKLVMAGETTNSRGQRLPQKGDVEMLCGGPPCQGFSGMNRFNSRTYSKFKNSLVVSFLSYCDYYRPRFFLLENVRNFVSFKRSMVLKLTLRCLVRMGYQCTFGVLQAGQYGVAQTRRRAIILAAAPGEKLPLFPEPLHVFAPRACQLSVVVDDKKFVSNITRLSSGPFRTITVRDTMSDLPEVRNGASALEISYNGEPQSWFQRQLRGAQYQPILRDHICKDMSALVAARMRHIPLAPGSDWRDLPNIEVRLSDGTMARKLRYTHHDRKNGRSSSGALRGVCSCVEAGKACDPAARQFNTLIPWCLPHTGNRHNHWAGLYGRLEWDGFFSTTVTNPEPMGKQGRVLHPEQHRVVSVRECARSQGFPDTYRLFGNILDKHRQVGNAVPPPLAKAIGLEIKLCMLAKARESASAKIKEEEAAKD
STEP block: STEP phosphatase inhibitors, primary screen, biochemical, fluorescence intensity, uHTS; Tyrosine-protein phosphatase non-receptor type 5 (Homo sapiens), P54829; recombinant STEP, OMFP fluorogenic substrate; inhibition, % at 20 µM; 0.25% of 360,000 active; AID 588621, 2011;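 active means inhibition at 20 µM, scaled per plate between control wells, above about 37%, limit read from the data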;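 further: 0% = DMSO with enzyme and substrate and 100% = substrate only without enzyme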
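Assay system: isolated STEP enzyme / Timing: 20 min at room temperature, dark / Doses: 20 µM, 1% DMSO / Technique: fluorescence intensity, excitation 480 nm, emission 540 nm / Reagent: fluorogenic phosphatase substrate OMFP at 25 µM final / Measure: percent inhibition scaled to no-enzyme and uninhibited-enzyme controls, plate-pattern corrected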
* = called active by the depositor; . = not tested or not shown; ! = not confirmed by another sample.

SMILES	Scp1 inh	SUMO1-SIM PPI	LMPTP inh	NadD block	DNMT1 block	STEP block
CCn1c2ccccc2nc2cc3c(cc21)c(Cl)c(=O)c1ccccc13	.	21	5	6	61*	3
O=C(CCO)c1ccc(O)cc1	69*	14	5	-3	16	2
CCc1nn2c(=O)cc(COc3ccc(/C=C4\C(=N)N5N=C(C)SC5=NC4=O)cc3)nc2s1	33	24	5	22	59*	2
Brc1ccc(C2=CC(c3cccs3)n3ncnc3N2)cc1 (centres undefined)	3	-23	3	11	66*	-46
O=[N+]([O-])c1cc(CN2CCN(c3ccccc3)CC2)c(O)c2ncccc12	-4	-23	5	71*	-10	4
COc1ccc(Cc2c(N)nc(N)nc2N)cc1	16	-2	27	-7	-1	8
COc1ccc(NC(=O)c2ccc3c(c2)NC(=O)CS3)cc1	-1	2	-1	6	-9	-4
Cc1cccn2c(=O)c(/C=N/O)c(Nc3ccccc3F)nc12	-11	52*	16	5	11	2
CC(=O)Nc1ccc(C(=O)Nc2nc(-c3cccnc3)cs2)cc1	8	60*	6	5	-4	12
CCn1cc(C(=O)O)c(=O)c2cc(F)c(N3CCN(C(=S)NC(=O)c4ccccc4F)CC3)cc21	-12	-7	70*	3	0	2
CCOC(=O)CN(C(=O)COc1ccc2c(C)cc(=O)oc2c1)c1ccc(OCC)cc1	-13	1	-2	-3	4	4
C[C@@H](CC#N)CN1CC[C@H](C(C)(C)C)CCC1=O	-6	1	-2	-2	8	-4
COc1ccccc1NC(=O)CCc1nnc2ccc(N3CCCCC3)nn12	-5	-3	-1	1	-1	-3
COc1ccc(S(=O)(=O)NNC(=O)c2ccc(-n3c(C)ccc3C)cc2)cc1	-1	-1	-1	-4	-10	-4
CCC(=O)Nc1c(S(=O)(=O)c2ccc(C)cc2)c2nc3ccccc3nc2n1C(C)c1ccccc1 (centres undefined)	-13	-7	2	9	-11	0
Cc1cc(C)c(S(=O)(=O)Nc2cc(SCC(=O)O)c(O)c3ccccc23)cc1C	8	.	.	.	.	.
Oc1ccc(/C=N/NC(=S)Nc2cccnc2)c(O)c1O	6	81*	84*	21	3	16
Cc1cccc(S(=O)(=O)NC(Cc2c[nH]c3ccccc23)C(=O)O)c1 (centres undefined)	-1	-2	-1	-2	0	1
COc1ccc([N+](=O)[O-])cc1C1NN=C(c2ccccc2O)S1 (centres undefined)	-1	-4	0	35*	7	5
COc1ccc(NC(=O)CN(c2ccc(OC)cc2)S(=O)(=O)c2ccc(OC)c(OC)c2)cc1	-2	5	0	-2	-5	-1
Cc1n[nH]c(=S)n1/N=C/c1ccccc1	-9	0	-2	-1	0	-3
O=C(CCCNC(=O)c1ccc(Cl)cc1)Nc1nccs1	-10	1	0	-4	4	0
C=CCn1c(O)c(N=NC(=S)Nc2ccccc2F)c2cc(S(=O)(=O)N3CCOCC3)ccc21	-13	-19	1	38*	-20	6
Cc1cc(-c2nn(-c3ccccc3)cc2/C=C2\SC(N)=NC2=O)ccc1OC(C)C	-2	-7	1	35*	-18	0
CN(C)CCCN(C(=O)/C=C/c1cccs1)c1nc2ccc(F)cc2s1	-6	-15	0	-4	5	2
SMILES	Scp1 inh	SUMO1-SIM PPI	LMPTP inh	NadD block	DNMT1 block	STEP block
COC(=O)c1c(C)nc2nonc2c1N	-7	-10	-2	-3	1	-5
CCN1/C(=C/c2ccc3ccccc3[n+]2CC)C=Cc2ccccc21	104*	19	46	11	40	24
O=C(O)c1ccccc1NS(=O)(=O)c1cccc(-n2sc3ccccc3c2=O)c1	95*	30	-1	9	4	8
O=C(COC(=O)c1nc(Cl)ccc1Cl)Nc1ccc2[nH]c(=O)[nH]c2c1	-1	63*	0	1	8	2
COc1ccccc1C(=O)NC(=Nc1nc2ccccc2o1)NC(=O)c1ccccc1OC	-7	67*!	1	2	0	-3
Cc1ccc(NC(=O)CSc2nncn2N)cc1C	-9	-1	-2	-2	1	2
CCOC(=O)N1CCC(NC(=O)c2ccccc2C(=O)O)CC1	-1	43*	-2	-3	1	-1
CC1=C(C#N)C(Nc2cc(C)ccn2)(C(F)(F)F)C(=O)N1 (centres undefined)	-20	1	0	-4	-2	0
CCN(CC(=O)Nc1c(F)cccc1F)C(=O)/C=C/c1ccc2ccccc2n1	86*	77*	71*	18	102*	42*
COc1cccc(NC(=O)c2cc3c(=O)n4ccccc4nc3n(CC(C)C)c2=N)c1	3	-20	4	4	11	0
O=C(NC(=S)Nc1ccc(-c2ccc(CO)o2)cc1)c1cccs1	-9	22	52*	21	77*	5
Cn1c(=O)c(NCCc2ccccc2)c2c3c(cccc31)C(=O)c1ccccc1-2	-11	-43	-18	0	76*	-166
CCOC(=O)C1(C)CCCCCN1C(=O)c1ccc(N(C)C)cc1 (centres undefined)	.	4	-3	0	2	12
COc1cccc(-c2cnc3c(NC=O)cc(-c4ccncc4)cn23)c1	.	-19	1	7	-9	1
Cn1c(O)c(N=NC(=O)c2cc(-c3cccs3)nc3ccccc23)c2ccccc21	-11	0	1	45*	6	2
Cc1c(Cl)cccc1NC(=S)N(CCCN1CCOCC1)Cc1cccs1	-2	-3	-3	-8	-2	-1
